Compounds with a hit are over-represented: about 3% of the library has one in this group of screens.
MIN6 prolif – inducers of beta-cell replication in MIN6 cells. MIN6 cells proliferation, ATPlite luminescence, 48 h; cells starved in 0.2% serum; 100% = growth in 10% serum. proliferation, % at 10 µM. actives 0.29% (n = 330,000). AID 2380;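 active = compounds whose signal lies at least 3.5 SD above the mean of all wells on their plate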;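 note: 0% = DMSO-treated cells in low-serum medium and 100% = 10% serum control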
Apaf1 inhib – blocks human Apaf-1 apoptosome activity | reconstituted apoptosome caspase-3 activity, DEVD-Rh110 fluorescence | actives 0.71% (n = 330,000) | inhibition, % at 20 µM | AID 489030; active = inhibition of at least 40% at 20 µM;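 note: plate controls were DMSO wells for no effect and DEVD-CHO caspase inhibitor wells for full effect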
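Assay system: Apoptosome proteins | Medium: pH 7.5 Hepes buffer with CHAPS, BSA, DTT | Also added: Cytochrome c and DEVD-Rh110 substrate | Times: 30 min plus 50 min, RT | Detection: Rhodamine 110 fluorescence at Ex 480/Em 540 nm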
hiPSC survival – increases survival of single human iPS cells. hiPSC single-cell survival, ATPlite luminescence; 100% = ROCK inhibitor wells, 0% = DMSO. survival enhancement, % at 20 µM. actives 0.044% (n = 360,000). AID 602274; in the data active = survival enhancement above about 18%;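 note: cells exposed to compounds for 16 hours before the ATP read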
Granule exo inh – lytic granule exocytosis inhibition. TALL-104 LAMP-1 surface exposure, flow cytometry; cells stimulated with thapsigargin and PMA. inhibition, % at 10 µM. actives 0.66% (n = 360,000). AID 651702;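 active = inhibition above about 55%, limit read from the data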
MPTP block – permeability transition pore inhibition; isolated mouse mitochondria, Ca2+ swelling absorbance, 30 min; inhibition, % at 10 µM; actives 1.4% (n = 360,000); AID 602449;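 active = inhibition of 50% or more, scaled per plate between neutral and stimulator controls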;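 note: 0% = DMSO wells given calcium and 100% = 1 mM EGTA wells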
UBC13 inh – blocks human UBC13 polyubiquitin chain formation; inhibition, % at 20 µM; TR-FRET; AID 485273; P61088; actives 0.47% (n = 330,000); in the data active = inhibition above about 45%, passing the limit was not always enough
Target sequence (P61088 whole entry, looked up): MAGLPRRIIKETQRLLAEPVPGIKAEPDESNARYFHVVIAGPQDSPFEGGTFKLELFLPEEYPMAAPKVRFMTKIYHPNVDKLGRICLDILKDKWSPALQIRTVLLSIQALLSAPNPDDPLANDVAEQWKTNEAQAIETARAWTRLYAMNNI
Rh123 counter – membrane potential counter-screen of mitochondrial pore inhibitors | isolated mitochondria, Rhodamine 123 fluorescence | shares compounds with MPTP block | actives 78% (n = 5,000) | inhibition, % at 10 µM | AID 624504; in the data active = inhibition above about 22%;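 note: 0% = DMSO vehicle and 100% = positive control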
MPTP swell DR – dose response confirmation of mitochondrial permeability transition pore inhibitors; shares compounds with MPTP block; isolated mitochondria swelling, absorbance; IC50, µM; actives 58% (n = 780); in the data active = IC50 below about 20 µM
MPTP cs DR – MPTP inhibitor counter-screen activity, dose response; isolated mitochondria counterscreen, fluorescence read-out; IC50, µM; actives 49% (n = 780); AID 651564; shares compounds with MPTP block; in the data active = IC50 below about 80 µM
An asterisk follows results filed as active; i = inactive; · = not tested or not shown.

SMILES	MIN6 prolif	Apaf1 inhib	hiPSC survival	Granule exo inh	MPTP block	UBC13 inh	Rh123 counter	others
C=CCN(c1ccccc1)S(=O)(=O)c1cccc(C(=O)Nc2nnc(SCC)s2)c1	-1.7	10.7	4.8	0.6	67.3*	4.2	66.7*
O=C(Nc1cccc(Cl)c1)Nc1nnc(-c2ccncc2)s1	-6.9	18.5	3.5	9.9	101.4*	-16.1	55.1*
COCc1cc(Sc2ccc(Cl)cc2)nc(-c2ccccc2)n1	-2.6	10.3	-0.1	0.8	1.9	-1.9	·
Cc1[nH]c(=O)[nH]c(=S)c1C(=O)Nc1ccc(Cl)c(Cl)c1	-2.9	2.2	-0.9	0.3	1.3	-1.1	·
O=C1c2cc(Cl)ccc2-c2c(O)cc(Cl)cc21	·	·	-0.8	-2.7	98.7*	·	77.8*
COc1ccc(CCNC(=O)Nc2cccc([N+](=O)[O-])c2)cc1	4.3	1.4	2.1	-0.4	84.9*	-1.9	82.8*
O=c1cc(O)c(-c2ccc(Cl)cc2)c(Cl)[nH]1	0.8	-30.8	-0.4	-5.4	1.9	10.4	·
COc1cccc(NC(=O)Nc2ccc(C(C)(C)C)cc2)c1	-4.6	23.1	-1.1	3.9	78.8*	-2.3	80.6*
Cc1ccc2nc(N(CCCN(C)C)C(=O)c3ccc(S(=O)(=O)N4CCCCCC4)cc3)sc2c1	-7.3	38.7	-0.3	33.0	0.2	44.7	·
Cc1ccc(OCC(=O)Nc2ccncc2)cc1C	·	·	3.2	-1.6	13.6	·	·
N#C/C(=C(/O)CCl)c1nc2c(s1)CCc1ccccc1-2	0.0	28.6	-0.5	36.7	55.2*	-7.5	78.2*
CC(C(=O)NC1CCCc2ccccc21)N1C(=O)C2CCCCC2C1=O (stereo not drawn)	0.9	3.3	-0.7	3.5	-1.0	-8.4	·
N#C/C(=N/Nc1ccc(OC(F)(F)F)cc1)C(N)=S	-4.1	16.4	-0.5	11.9	82.7*	-2.3	86.9*
CCCCN(C)c1c(C)nc2ccc(C(=O)NCCOc3ccc(OC)cc3)cn12	·	·	1.8	2.2	95.6*	·	78.0*
C=CCNCCOc1ccc(C(C)(C)c2ccccc2)cc1	-3.5	13.8	0.5	-2.8	77.6*	17.1	-11.8	MPTP swell DR=14.9*;MPTP cs DR=>80
COc1ccccc1CNC(=O)COC(=O)COc1ccccc1F	5.7	6.1	-0.4	-1.9	0.2	1.2	·
CCS(=O)(=O)Nc1cccc(C2=NN(S(=O)(=O)CC)C(c3cccs3)C2)c1 (stereo not drawn)	-1.1	-15.1	-0.3	-3.7	-0.8	4.4	·
CCc1ccc(OCC(=O)NC2CCCCC2)c(Br)c1	-1.8	21.7	-0.6	-17.3	-0.8	3.0	·
COc1ccc(C(=O)N(C)CCCC2CCCC2)cc1OC1CCN(C(C)C)CC1	1.0	13.7	-0.5	7.3	1.1	8.0	·
Cc1nc(N2CCCCC2)c2c(C)c(C(=O)Nc3cccc(C(F)(F)F)c3)sc2n1	-5.8	33.9	1.3	9.0	84.2*	37.0	49.3*
Cc1ccc(NC(=O)C2CCN(C(=O)[C@@H]3Cc4ccccc4CN3)CC2)c(C)c1	0.9	-72.0	-0.5	-0.8	-0.6	9.2	·
FC(F)(F)c1ccc(NC(=S)NC2CCCCC2)cc1	-6.3	9.2	-0.4	-0.1	98.6*	2.0	78.2*
O=C(NCc1csc(-c2cccs2)n1)Nc1ccc(F)cc1F	-0.9	0.2	-0.3	6.2	5.6	1.3	·
COc1ccccc1OCCCn1cc(C#N)c2ccccc21	-2.7	25.6	-1.8	-0.6	-0.4	12.5	·
COc1cc(/C=C2\SC(=Nc3ccccc3)N(Cc3ccco3)C2=O)ccc1OC(C)C(=O)O (stereo not drawn)	0.0	3.2	-1.7	-0.8	-2.6	-26.0	·
SMILES	MIN6 prolif	Apaf1 inhib	hiPSC survival	Granule exo inh	MPTP block	UBC13 inh	Rh123 counter	others
COc1ccc(-c2csc(NC(=O)c3c(OC)cccc3OC)n2)cc1	-3.0	9.6	-0.2	0.8	-0.5	-2.9	·
Cc1ccccc1OCc1nc2c3c(ncn2n1)-c1ccccc1CC31CCCC1	-4.0	7.8	-0.6	-3.4	69.0*	-3.7	1.1	MPTP swell DR=12.8*;MPTP cs DR=>80
CC1CC(C)CN(Cc2nc(N)nc(Nc3ccccc3)n2)C1 (stereo not drawn)	-0.2	-1.1	3.0	0.2	-6.7	-6.2	·
CNc1ccc(-c2ccccc2OC)cn1	·	·	-1.0	-2.8	0.5	·	·
CC1CCCC(NC(=O)COC(=O)COc2ccc(Br)cc2)C1C (stereo not drawn)	-3.4	1.5	-1.1	-1.6	-1.0	10.0	·
O=C(Cn1ccc2ccccc2c1=O)NCC(=O)N1CCN(c2ccc(F)cc2)CC1	1.4	6.6	-0.2	1.3	-0.5	-4.9	·
O=C(Nc1ccc(F)cc1)Nc1nnc(COc2ccccc2F)s1	-6.2	9.7	-1.0	5.5	83.0*	-1.3	82.9*
O=S(=O)(c1ccc2c(c1)C(O)c1ccccc1CC2)C(F)(F)F (stereo not drawn)	-7.5	4.8	-2.9	-1.8	89.8*	12.9	92.2*
COc1ccc(NC(=O)CSc2ccc3nnc(-c4ccccn4)n3n2)c(OC)c1	1.9	0.4	1.1	-3.1	1.0	-5.0	·
C#CCOCCOCCOCCNc1nc(N2CCN(C(=O)CCCCCCCCCCNC(=O)Cn3cc(C[C@@H](C)O)nn3)CC2)nc(N2CCN(C(=O)CCCCCCCCCCNC(=O)[C@@H]([C@H](C)O)n3cc(C)nn3)CC2)n1	-7.9	27.4	-2.4	2.1	-1.0	31.9	·
O=C(Nc1nc(OCCN2CCCC2=O)cnc1/C=C\c1ccccc1)c1cc2ccccc2s1	·	·	-0.5	54.0	-0.2	·	·
O=C(Nc1ccc(Cl)cc1)OCCn1nnnc1C(c1ccccc1Cl)N1CCOCC1 (stereo not drawn)	-4.2	15.5	-1.6	-2.9	72.4*	-1.6	85.2*
COc1cc(COC(=O)c2cnc(C)cn2)c(OC)cc1Br	1.8	14.4	-0.3	-22.5	0.8	-2.4	·
CCC(=O)N1c2ccc(S(=O)(=O)NCCc3ccc(OC)c(OC)c3)cc2CC1C (stereo not drawn)	-0.9	-1.3	0.3	16.3	-0.6	-5.1	·
O=C(CNCc1ccccc1)Nc1ccc(Oc2ccccc2)cc1	-0.9	7.1	0.1	-0.9	66.2*	13.5	-10.5	MPTP swell DR=i;MPTP cs DR=42.6*
Cn1c(N=Nc2ccc(N3CCOCC3)cc2)[n+](C)c2ccccc21	·	·	-0.7	0.9	81.2*	·	24.7*
CCOc1ccc(NC(=S)Nc2ccc(C)c([N+](=O)[O-])c2)cc1	-1.0	-3.3	-1.6	1.5	85.5*	1.1	89.7*
COc1ccc(/C=C/c2n[nH]c(=O)c(C#N)c2C)cc1	0.0	6.5	-0.2	20.7	-2.0	-2.3	·

Bioassay records deposited in PubChem BioAssay by several laboratories.
